Measurements taken from ChEMBL document CHEMBL4689842, “EUbOPEN Chemogenomics Library wave 1” (2021).
Values joined by “and” are separate entries in the source; they are usually repeats but may differ in a detail not shown here. Equal values may be shown once.

System: HEK-293T
Assay: Multiplex assay against HEK293T;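 for Population Tubulin-Different-Phenotype (%): share of the cells with healthy nuclei that show this phenotype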
Type: toxicity, cell-based
Details: human, 10 µM, compound concentration 10 uM
In short: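 Compound was added to live cells that had been stained at seeding with Hoechst33342, BioTracker Green Microtubule Cytoskeleton Dye, MitoTracker Red and Annexin V Alexa Fluor 680, and imaging followed on a CQ1 microscope at 37°C and 5% CO2. CellPathfinder machine-learning gating divided cells into Hoechst high-intensity objects or normal cells, normal cells into healthy, pyknosed or fragmented nuclei, and pyknosed cells into mitotic or apoptotic. Tubulin, mitochondrial-mass and membrane-permeability phenotypes are per cents of healthy-nucleus cells.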

Cc1sc2c(c1C)C(c1ccc(Cl)cc1)=N[C@@H](CC(=O)OC(C)(C)C)c1nnc(C)n1-2
Population Apoptotic (%) (12 h, replicate 1): 16% and 17% | Population Fragmented Nuclei (%) (12 h, replicate 1): 19% and 13% | Population Healthy Nuclei (%) (12 h, replicate 1): 65% and 71% | Population Hoechst High Intensity Objects (%) (12 h, replicate 1): 14% and 8% | Population Membrane Permeable-Phenotype (%) (12 h, replicate 1): 3% | Population Mitochondria Different-Phenotype (%) (12 h, replicate 1): 6% and 5% | Population Mitotic Cells (%) (12 h, replicate 1): 83% and 82% | Population Normal (%) (12 h, replicate 1): 85% and 91% | Population Pyknosed Nuclei (%) (12 h, replicate 1): 15% | Population Tubulin-Different-Phenotype (%) (12 h, replicate 1): 2% | Total Cell Count (12 h, replicate 1): 561 and 772 | Population Apoptotic (%) (12 h, replicate 2): 6% and 3% | Population Fragmented Nuclei (%) (12 h, replicate 2): 14% and 12% | Population Healthy Nuclei (%) (12 h, replicate 2): 79% | Population Hoechst High Intensity Objects (%) (12 h, replicate 2): 3% and 4% | Population Membrane Permeable-Phenotype (%) (12 h, replicate 2): 0% | Population Mitochondria Different-Phenotype (%) (12 h, replicate 2): 10% and 11% | Population Mitotic Cells (%) (12 h, replicate 2): 93% and 96% | Population Normal (%) (12 h, replicate 2): 96% and 95% | Population Pyknosed Nuclei (%) (12 h, replicate 2): 5% and 7% | Population Tubulin-Different-Phenotype (%) (12 h, replicate 2): 0% | Total Cell Count (12 h, replicate 2): 1959 and 1675 | Population Apoptotic (%) (24 h, replicate 1): 16% and 12% | Population Fragmented Nuclei (%) (24 h, replicate 1): 17% and 9% | Population Healthy Nuclei (%) (24 h, replicate 1): 70% and 80% | Population Hoechst High Intensity Objects (%) (24 h, replicate 1): 11% and 10% | Population Membrane Permeable-Phenotype (%) (24 h, replicate 1): 1% | Population Mitochondria Different-Phenotype (%) (24 h, replicate 1): 7% and 3% | Population Mitotic Cells (%) (24 h, replicate 1): 84% and 87% | Population Normal (%) (24 h, replicate 1): 88% and 89% | Population Pyknosed Nuclei (%) (24 h, replicate 1): 11% and 10% | Population Tubulin-Different-Phenotype (%) (24 h, replicate 1): 2% and 1% | Total Cell Count (24 h, replicate 1): 472 and 770 | Population Apoptotic (%) (24 h, replicate 2): 5% | Population Fragmented Nuclei (%) (24 h, replicate 2): 19% and 20% | Population Healthy Nuclei (%) (24 h, replicate 2): 76% and 75% | Population Hoechst High Intensity Objects (%) (24 h, replicate 2): 5% | Population Membrane Permeable-Phenotype (%) (24 h, replicate 2): 0% | Population Mitochondria Different-Phenotype (%) (24 h, replicate 2): 5% | Population Mitotic Cells (%) (24 h, replicate 2): 94% | Population Normal (%) (24 h, replicate 2): 94% | Population Pyknosed Nuclei (%) (24 h, replicate 2): 4% and 3% | Population Tubulin-Different-Phenotype (%) (24 h, replicate 2): 0% | Total Cell Count (24 h, replicate 2): 1813 and 2044

CCn1c(=O)c(-c2ccc(Cl)cc2Cl)cc2cnc(Nc3ccc(N4CCNCC4)c(F)c3)nc21
Population Fragmented Nuclei (%) (12 h, replicate 1): 32% and 25% and 19% | Population Hoechst High Intensity Objects (%) (12 h, replicate 1): 51% and 56% and 22% | Population Membrane Permeable-Phenotype (%) (12 h, replicate 1): 0% and 19% and 5% | Population Normal (%) (12 h, replicate 1): 48% and 43% and 77% | Population Pyknosed Nuclei (%) (12 h, replicate 1): 63% and 42% and 26% | Population Tubulin-Different-Phenotype (%) (12 h, replicate 1): 40% and 64% and 37% | Population Tubulin-Different-Phenotype (%) (12 h, replicate 2): 85% and 75% and 43% | Population Fragmented Nuclei (%) (24 h, replicate 1): 38% and 33% and 20% | Population Normal (%) (24 h, replicate 1): 40% and 41% and 81% | Total Cell Count (24 h, replicate 1): 280 and 738 and 614 | Population Fragmented Nuclei (%) (24 h, replicate 2): 16% and 32% and 12% | Population Healthy Nuclei (%) (24 h, replicate 2): 43% and 40% and 83% | Population Normal (%) (24 h, replicate 2): 39% and 33% and 93% | Population Tubulin-Different-Phenotype (%) (24 h, replicate 2): 75% and 91% and 46% | Population Apoptotic (%) (48 h, replicate 1): 75% | Population Fragmented Nuclei (%) (48 h, replicate 1): 46% | Population Healthy Nuclei (%) (48 h, replicate 1): 3% | Population Hoechst High Intensity Objects (%) (48 h, replicate 1): 56% | Population Membrane Permeable-Phenotype (%) (48 h, replicate 1): 0% | Population Mitochondria Different-Phenotype (%) (48 h, replicate 1): 25% | Population Mitotic Cells (%) (48 h, replicate 1): 24% | Population Normal (%) (48 h, replicate 1): 43% | Population Pyknosed Nuclei (%) (48 h, replicate 1): 50% | Population Tubulin-Different-Phenotype (%) (48 h, replicate 1): 0% | Total Cell Count (48 h, replicate 1): 280 | Population Apoptotic (%) (48 h, replicate 2): 100% | Population Fragmented Nuclei (%) (48 h, replicate 2): 32% | Population Healthy Nuclei (%) (48 h, replicate 2): 38% | Population Hoechst High Intensity Objects (%) (48 h, replicate 2): 63% | Population Membrane Permeable-Phenotype (%) (48 h, replicate 2): 7% | Population Mitochondria Different-Phenotype (%) (48 h, replicate 2): 92% | Population Mitotic Cells (%) (48 h, replicate 2): 0% | Population Normal (%) (48 h, replicate 2): 36% | Population Pyknosed Nuclei (%) (48 h, replicate 2): 28% | Population Tubulin-Different-Phenotype (%) (48 h, replicate 2): 82% | Total Cell Count (48 h, replicate 2): 296

Cn1cncc1[C@@](O)(COc1ccc(C#N)cc1-c1ccc(OC(F)(F)F)cc1)c1ccc(C#N)cc1 [A-108]
Population Apoptotic (%) (12 h, replicate 1): 23% and 20% | Population Fragmented Nuclei (%) (12 h, replicate 1): 11% and 16% | Population Healthy Nuclei (%) (12 h, replicate 1): 51% and 64% | Population Hoechst High Intensity Objects (%) (12 h, replicate 1): 11% and 14% | Population Mitochondria Different-Phenotype (%) (12 h, replicate 1): 8% and 4% | Population Mitotic Cells (%) (12 h, replicate 1): 76% and 79% | Population Normal (%) (12 h, replicate 1): 88% and 85% | Population Pyknosed Nuclei (%) (12 h, replicate 1): 36% and 18% | Total Cell Count (12 h, replicate 1): 827 and 582 | Population Apoptotic (%) (12 h, replicate 2): 12% and 14% | Population Fragmented Nuclei (%) (12 h, replicate 2): 3% and 9% | Population Healthy Nuclei (%) (12 h, replicate 2): 77% and 85% | Population Hoechst High Intensity Objects (%) (12 h, replicate 2): 4% and 2% | Population Mitochondria Different-Phenotype (%) (12 h, replicate 2): 19% and 7% | Population Mitotic Cells (%) (12 h, replicate 2): 87% and 85% | Population Normal (%) (12 h, replicate 2): 95% and 97% | Total Cell Count (12 h, replicate 2): 1209 and 1952 | Population Apoptotic (%) (24 h, replicate 1): 25% and 12% | Population Fragmented Nuclei (%) (24 h, replicate 1): 10% and 12% | Population Healthy Nuclei (%) (24 h, replicate 1): 60% and 78% | Population Hoechst High Intensity Objects (%) (24 h, replicate 1): 10% | Population Mitochondria Different-Phenotype (%) (24 h, replicate 1): 4% | Population Mitotic Cells (%) (24 h, replicate 1): 75% and 87% | Population Normal (%) (24 h, replicate 1): 89% | Total Cell Count (24 h, replicate 1): 759 and 650 | Population Apoptotic (%) (24 h, replicate 2): 8% and 5% | Population Healthy Nuclei (%) (24 h, replicate 2): 73% and 71% | Population Hoechst High Intensity Objects (%) (24 h, replicate 2): 4% and 3% | Population Mitochondria Different-Phenotype (%) (24 h, replicate 2): 9% and 2% | Population Mitotic Cells (%) (24 h, replicate 2): 91% and 95% | Population Normal (%) (24 h, replicate 2): 95% and 96% | Population Tubulin-Different-Phenotype (%) (24 h, replicate 2): 97% | Total Cell Count (24 h, replicate 2): 1251 and 3226
